High-throughput results from PubChem.
Hits are enriched below; roughly 2.6% of the tested compounds scored in any of these assays.
OXTR agonist – agonists of human oxytocin receptor; 320,000 tested, 0.32% active; CHO-OTR cells, Fluo-8 calcium fluorescence; normalized: DMSO 0%, oxytocin 100%; activation, % at 3 µM;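 active = activation above the mean of all tested compounds plus 3 SD, cutoff set per screening run, cut at about 20% in these data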;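 also: peak over basal fluorescence ratio from a 100 s FLIPR kinetic read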
OX1R antag-1 – antagonists of human orexin 1 receptor; O43613; CHO/OX1R cells, Fluo-8 calcium fluorescence, orexin A; inhibition, % at 5 µM; 330,000 tested, 0.43% active; AID 434989;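 active = inhibition above its plate's threshold, mean inhibition of all tested compounds on the plate plus 3 SD, cut at about 37% in these data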;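 also: 0% = orexin A challenge wells and 100% = SB-334867-A antagonist wells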
Target sequence (O43613 whole entry, looked up): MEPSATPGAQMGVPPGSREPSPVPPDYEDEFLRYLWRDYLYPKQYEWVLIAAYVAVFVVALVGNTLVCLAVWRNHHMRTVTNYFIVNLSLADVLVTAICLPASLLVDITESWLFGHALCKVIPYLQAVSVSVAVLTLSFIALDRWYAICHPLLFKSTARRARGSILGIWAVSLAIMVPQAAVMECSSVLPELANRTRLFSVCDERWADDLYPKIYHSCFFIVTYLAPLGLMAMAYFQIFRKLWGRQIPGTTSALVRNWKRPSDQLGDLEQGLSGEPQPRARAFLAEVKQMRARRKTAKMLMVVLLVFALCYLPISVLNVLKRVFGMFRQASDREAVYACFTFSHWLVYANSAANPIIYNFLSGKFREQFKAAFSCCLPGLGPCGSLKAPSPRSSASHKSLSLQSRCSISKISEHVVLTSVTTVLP
OXTR potentiator – human OXTR potentiation. activation, % at 3 µM. 320,000 tested, 0.061% active. CHO-OTR cells, Fluo-8 calcium fluorescence, potentiator mode; 0% = oxytocin EC15, 100% = EC100. P30559. AID 2445;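 active = activation above that plate's cutoff, the mean activation of tested compounds plus 3 SD, cut at about 6.6% in these data, passing the limit was not always enough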;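 also: 100% uses oxytocin at 75 nM as the full agonist control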
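Material: CHO-OTR cells, human receptor; compound dosing: single dose, 3.0 µM nominal final compound concentration; schedule: 6 min compound pre-incubation at room temperature, 100 s kinetic read; measured by: kinetic Fluo-8 calcium fluorescence; read-out basis: % activation vs EC15 and EC100 oxytocin; controls: EC15 oxytocin alone as 0%, 75 nM oxytocin as 100%; replicates: singlicate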
V1R ag counter – V1a receptor agonism, counter-screen for OXTR agonists. P37288. CHO-V1R cells, Fluo-8 calcium fluorescence, agonist mode; 0% DMSO, 100% 3 nM vasopressin. activation, % at 3 µM. 320,000 tested, 0.25% active. AID 2797;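 active = activation above the mean activation of all tested compounds plus 3 SD, per screening run, cut at about 20% in these data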;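 also: signal is peak over basal fluorescence ratio across a 100 second FLIPR read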
OX1R antag-2 – OX1R (human) antagonism. O43613. OX1R-expressing cells, FRET antagonist read-out. inhibition, % at 6.6 µM. 330,000 tested, 1.8% active. AID 485270; in the data active = inhibition mostly above about 38%, no sharp cut-off; inactive = mostly below about 40%;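 also: 0% = agonist challenge alone and 100% = reference antagonist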
CHO parental Ca – counter-screen: ATP calcium response change in parental CHO cells; parental CHO-K1, ATP-induced calcium, Fluo-8 fluorescence; inhibition, % at 5.6 µM; 330,000 tested, 0.63% active;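 active = inhibition above that plate's mean sample inhibition plus 3 SD, cut at about 26% in these data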;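 also: 0% = ATP-challenged DMSO wells and 100% = DMSO wells without ATP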
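Test system: untransfected parental CHO cell line; also added: ATP stimulus; dosing: 5.6 µM, single dose; signal: calcium-sensitive Fluo-8 fluorescence; measure: percent inhibition of ATP-evoked calcium rise, normalized to controls; benchmarks: low control ATP plus DMSO, high control DMSO only; replication: one well per compound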
OX1R HTRF conf – confirmation of human orexin 1 receptor antagonists, HTRF format. 1,800 tested, 49% active. inhibition, % at 6.6 µM. OX1R-expressing cells, HTRF antagonist assay. AID 492964. shares compounds with OX1R antag-2; in the data active = inhibition above about 55%;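 also: CHO cells expressing OX1R stimulated with orexin A at about EC80; 0% = agonist challenge alone and 100% = reference antagonist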
CHO-K1 HTRF cnt – counter-screen: parental CHO-K1 HTRF response; 1,800 tested, 48% active; parental CHO-K1 cells, HTRF counterscreen; inhibition, % at 6.6 µM; shares compounds with OX1R antag-2; in the data active = inhibition above about 17%;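 also: 0% = agonist challenge with vehicle and 100% = vehicle alone without agonist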
Active calls of the source: *; · = not tested or not shown.

SMILES	OXTR agonist	OX1R antag-1	OXTR potentiator	V1R ag counter	OX1R antag-2	CHO parental Ca	OX1R HTRF conf	CHO-K1 HTRF cnt
Oc1ccccc1CNc1cccc2cccnc12	-1	-20	2	1	120*	-10	29	11
Cc1c(C(=O)O)sc2nc(-c3cccs3)cc(C(F)(F)F)c12	0	-20	-10	0	78*	-10	31	30*
O=C(Nc1ccccc1C(=O)NC(Cc1c[nH]c2ccccc12)C(=O)O)c1ccco1 (stereo not given)	0	8	-4	1	65	-15	·	·
O=C(O)c1cccc(NS(=O)(=O)c2ccc3nnn(O)c3c2)c1	0	-23	-5	0	2	-10	·	·
Cc1c(C)c2cc(Cl)c(OCC(=O)NC3CC(C)(C)NC(C)(C)C3)cc2oc1=O	-1	-13	1	0	12	-21	·	·
CCOc1ccc(/C=C2\SC(=S)N(NS(=O)(=O)c3ccccc3)C2=O)cc1OC	0	-6	1	0	78*	2	43	24*
O=C(CC(c1ccco1)S(=O)(=O)c1ccccc1)c1ccccc1 (stereo not given)	-2	-1	-5	-1	-17	-19	·	·
COCCn1c(=N)c(C(=O)NCc2ccco2)cc2c(=O)n3ccccc3nc21	-1	-35	-5	1	167*	-16	54	72*
C=CCNC(=O)c1onc(CS(=O)(=O)c2cc(C)cc(C)c2)c1C(=O)NCC=C	-1	-11	0	0	6	-10	·	·
COC(=O)c1nn(-c2ccc(OC)cc2)c(=O)c2c(N)sc(C)c12	-2	-19	0	0	83*	-12	43	43*
Cc1ccccc1CC(=O)Nc1cccnc1	0	-19	-6	-1	9	-12	·	·
NCc1ccccc1	0	-6	2	0	7	-12	·	·
Cc1cc(C(=O)CSc2nncs2)c(C)n1-c1c(C)n(C)n(-c2ccccc2)c1=O	1	4	-9	1	12	2	·	·
O=C(/C=C/c1ccc([N+](=O)[O-])cc1)NNC(=O)C1CC1	0	1	1	0	137*	-1	49	66*
CCOC(=O)N1CCN(C2=C(NS(=O)(=O)c3ccc(NC(C)=O)cc3)C(=O)c3ccccc3C2=O)CC1	-1	-5	-12	2	83*	-11	59*	83*
Fc1ccc(NC(=S)Nc2cccnc2)c(Cl)c1	0	-9	-3	0	98*	-3	18	3
N=c1c(C(=O)NCc2ccccc2)cc2c(=O)n3ccccc3nc2n1Cc1ccco1	-2	-16	-9	1	78*	-25	32	11
CCCCn1c(N)c(N(CCOC)C(=O)c2cc(C)oc2C)c(=O)[nH]c1=O	0	-24	1	1	5	-10	·	·
Nc1c(-c2ccccc2)c(CN2CCOCC2)nn1-c1cccc([N+](=O)[O-])c1	0	-23	-6	0	85*	-12	32	29*
COc1ccc(CCNC(=O)Cc2c(Cl)cccc2Cl)cc1	-1	-25	-8	0	12	-12	·	·
CCc1cc2c(=O)c(-c3nc(C)cs3)coc2cc1O	0	12	-4	0	82*	-7	78*	-1
N/C(=N\OC(=O)Nc1ccccc1)c1ncc([N+](=O)[O-])s1	-1	-14	-4	0	127*	1	51	79*
CCC[n+]1c2ccccc2cc2ccccc21	0	-9	-6	-1	84*	-17	48	54*
COCCN(C(=O)CCN1C(=O)C2CC=CCC2C1=O)c1c(N)n(CC(C)C)c(=O)[nH]c1=O (stereo not given)	1	-20	-6	0	0	-2	·	·
COc1ccc(-c2ccc(/C=C3/C(=N)N4C(C)=CSC4=NC3=O)o2)c([N+](=O)[O-])c1	0	11	-3	1	91*	-10	58*	18*
SMILES	OXTR agonist	OX1R antag-1	OXTR potentiator	V1R ag counter	OX1R antag-2	CHO parental Ca	OX1R HTRF conf	CHO-K1 HTRF cnt
CSc1nncn1/N=C/c1ccc([N+](=O)[O-])cc1	0	-1	4	-1	90*	-5	46	46*
O=C1c2ccccc2C(=O)C2OC12 (stereo not given)	0	-1	2	0	14	-5	·	·
Cc1ccc(S(=O)(=O)N2C[C@@H]3[C@H]4CC[C@H](C4)[C@@H]3[C@@H](C)[C@@H]2c2ccn([Si](C(C)C)(C(C)C)C(C)C)c2)cc1	·	-5	·	·	6	-14	·	·
CC1CCCC(C)N1C(=O)COC(=O)c1c[nH]c2ccccc12 (stereo not given)	2	-10	-5	2	9	-8	·	·
CC(=O)Nc1ccc2oc(-c3ccccc3Br)nc2c1	2	3	-6	2	78*	-10	42	0
O=C1c2ccc(-c3ccc4c(c3)C(=O)N(CCO)C4=O)cc2C(=O)N1CCO	0	-9	-2	1	174*	-5	66*	82*
Cc1ccc2nsnc2c1S(=O)(=O)NCc1ccncc1	3	-12	-7	4	103*	-10	31	37*
COc1cccc(OC)c1OCCN1CCN(C(c2ccccc2)c2ccccc2)CC1	-1	-19	-15	2	7	-19	·	·
COc1cccc(N2C(=O)CN(Cc3cc(OC)c(OC)c(OC)c3)C2=S)c1	-1	-24	-9	0	22	-17	·	·
O=C(NC(=S)N1CCN(c2ccc([N+](=O)[O-])cc2)CC1)c1ccccc1F	-2	-16	-10	1	41	-15	·	·
CCOC(=O)c1ccc(NC(=O)c2ccc(C)c(S(=O)(=O)N3CCOCC3)c2)cc1	8	5	-19	8	40	11	·	·
O=S(=O)(c1ccc(Cl)nc1)N1CCc2ccccc21	-1	-6	-2	0	1	5	·	·
CCc1ccc(CN(Cc2cccnc2)C(=O)/C=C/c2ccc(OC)cc2)cc1	-1	-10	-7	0	20	-8	·	·
CC(C)N(C(=O)C[n+]1ccc(/C=N/O)cc1)C(C)C	2	3	7	1	31	-11	·	·
COc1ccccc1-n1c(SCC(=O)Nc2ccc(NC(C)=O)cc2)nc2c([nH]c3ccccc32)c1=O	0	-9	-2	1	21	-8	·	·
